Laboratory results: PubChem BioAssay

These compounds were tested against Voltage-gated potassium channel subunit beta-2 (Rattus norvegicus) (UniProt P62483) (assay: KvBeta positive modulators, primary screen, biochemical, NADPH fluorescence (AID 623;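 active means NADPH fluorescence slope more negative than the mean of all samples by about 3 SD, 99.7% confidence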;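 further: fluorescence intensity change per second fitted from 20 to 320 s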)). Settings: Recombinant KvBeta, NADPH fluorescence decrease slope, 10 min; at 10 µM; stronger effect = lower value.
Sequence of Voltage-gated potassium channel subunit beta-2 (Rattus norvegicus) (P62483 whole entry, looked up): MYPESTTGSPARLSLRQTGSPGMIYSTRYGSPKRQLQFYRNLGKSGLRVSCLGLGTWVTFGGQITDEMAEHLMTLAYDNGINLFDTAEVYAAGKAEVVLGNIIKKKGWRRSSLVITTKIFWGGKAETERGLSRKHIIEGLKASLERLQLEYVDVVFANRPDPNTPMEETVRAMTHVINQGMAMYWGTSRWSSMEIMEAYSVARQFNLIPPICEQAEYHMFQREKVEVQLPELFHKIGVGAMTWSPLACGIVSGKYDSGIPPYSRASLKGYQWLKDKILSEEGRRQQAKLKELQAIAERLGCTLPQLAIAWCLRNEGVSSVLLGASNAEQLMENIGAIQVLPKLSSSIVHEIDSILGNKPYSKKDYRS

NADPH fluorescence slope, inactive:
N#Cc1c(/N=C/c2ccco2)sc2c1CCC2 -0.000202, Cc1cccc(C)c1OCc1nnc2c3cnn(C)c3ncn12 -0.000169, Cc1cc2ncn(C(=O)N3CCOCC3)c2cc1C -3.6e-05, COCCCn1c2nc3ccccc3nc2c2c(=O)n(-c3ccccc3OC)cnc21 4.9e-05, Cc1nc2ccc(NC(=O)N3CCSCC3)cc2s1 5e-05, CCn1c(SCC(=O)NCc2ccco2)nc2c(c1=O)SC(C)C2 (stereo not given) -0.000131, COc1nc(OC)nc(N2CCC(NC(=O)C(Cc3ccc(C(C)C)cc3)NC(C)=O)CC2)n1 (stereo not given) -4.2e-05, Cc1nc2ccccn2c1C(=O)NCCCN1CCOCC1 0.000108, CN1C(=O)CC(C(=O)Nc2ccc(F)cc2)SC1=Nc1ccc2c(c1)OCO2 (stereo not given) -3.8e-05, Clc1ccc(Cl)c(-c2nn3c(COc4ccccc4)nnc3s2)c1 -2.8e-05, c1ccc(-n2nnnc2OCCOc2nnnn2-c2ccccc2)cc1 -6.2e-05, c1ccc(CNc2ccc3c(c2)ncn3C2CCCCC2)nc1 4.2e-05, Cn1c(Cc2csc(N)n2)nnc1SCC(=O)NCc1ccccc1 -9.4e-06, CC(=O)c1cc2c(=O)c3cc(C)ccc3oc2nc1C 5.2e-06, O=C(Nc1cccnc1N1CCOCC1)c1ccco1 -1.1e-05, Cc1ccc(NC(=O)Cn2cccc2)cc1Cl -5.7e-05, Cc1cc(NC(=O)Cn2cnc3c(cnn3C(C)(C)C)c2=O)no1 -3.1e-05, CCCn1c2c(c(O)c(C(=O)NC)c1=O)CCCC2 -6.4e-05, CCOC(=O)c1ccc(NC(=O)CC2SC(=NC)N(C)C2=O)cc1 (stereo not given) -5.8e-05, CCCn1c2ccccc2c2nnc(SCC(=O)Nc3ncccn3)nc21 -1.7e-05, c1ccc(-c2cc(-c3nc(-c4ccccn4)no3)c3ccccc3n2)cc1 -8.8e-06, O=C(O)C1CCCN1C(=O)Nc1ccc(F)cc1 (stereo not given) -4.9e-05, COc1ccc(Nc2nc(OC)nc(N3CCN(c4ccc(OC)cc4)CC3)n2)cc1 -3.4e-05, CCCC1CC(C)(C(=O)Cn2[nH]c(=O)ccc2=O)OC1=O (stereo not given) 0.000145, CCOC(=O)N1CCN(C(=O)c2ccc3nc4cc(Cl)ccc4c(=O)n3c2)CC1 2.7e-06, CCCCCOC(=O)CSc1nnc(-c2cc(OC)c(OC)c(OC)c2)o1 -3.4e-05, Cc1cc(=O)n(CC(C)C)c(O)c1C#N -3.7e-05, Oc1ccccc1C1=Nc2nc3ccccc3n2C(c2ccccc2)C1 (stereo not given) -7.3e-05, O=S(=O)(c1ccc2c(c1)OCCO2)N(Cc1ccc(F)cc1)Cc1nnc(-c2cccs2)o1 -0.000116, CCCNC(=O)c1c(N)n(-c2cc(OC)cc(OC)c2)c2nc3ccccc3nc12 2.2e-05, COc1ccc2cc(C#N)c(NC(C)C)nc2c1 -0.000141, Cc1c(NC(=O)CN2c3cccc4cccc(c34)S2(=O)=O)c(=O)n(-c2ccccc2)n1C -2.5e-05, COc1ccc(C2CC(=O)c3c(C)nc(N4CCN(c5ccccc5)CC4)nc3C2)cc1 (stereo not given) -4.7e-05, COc1cc(CC(=O)NCc2ccc3c(c2)OCO3)cc(OC)c1OC -0.000135, O=C(CCCC(=O)N(CC(=O)NC1CCCCC1)Cc1ccc2c(c1)OCO2)Nc1ccccn1 3.7e-05, CCCOc1ccc(/C(O)=C2/C(=O)C(=O)N(CCCOC)C2c2ccncc2)cc1 (stereo not given) -6.1e-05, Cc1cc(NC(=O)CCC(=O)N(CCc2ccccc2)C(C(=O)NC2CCCC2)c2ccco2)no1 (stereo not given) 0.000137, CCC(=O)OC1(C#CCOc2ccc(OC)cc2)CCN(C)CC1 -2.5e-05, CCCS(=O)(=O)N1CCC(C(=O)N2CCCC2)CC1 -8.1e-06, O=C(CS(=O)(=O)Cc1ccccc1)N1CCc2ccccc2C1 -4.4e-05

Each compound was assayed against Muscarinic acetylcholine receptor M4 (Homo sapiens) (UniProt P08173) (assay: compounds altering M4/GIRK thallium flux, either direction, primary screen, M4 allosteric agonist project, cell-based, HEK293 M4/GIRK, BTC-AM (AID 625;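 further: thallium influx through GIRK channels coupled to M4 in HEK293 cells with BTC-AM dye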)). Settings: at 10 µM, actives lie on both sides.
Sequence of Muscarinic acetylcholine receptor M4 (Homo sapiens) (P08173 whole entry, looked up): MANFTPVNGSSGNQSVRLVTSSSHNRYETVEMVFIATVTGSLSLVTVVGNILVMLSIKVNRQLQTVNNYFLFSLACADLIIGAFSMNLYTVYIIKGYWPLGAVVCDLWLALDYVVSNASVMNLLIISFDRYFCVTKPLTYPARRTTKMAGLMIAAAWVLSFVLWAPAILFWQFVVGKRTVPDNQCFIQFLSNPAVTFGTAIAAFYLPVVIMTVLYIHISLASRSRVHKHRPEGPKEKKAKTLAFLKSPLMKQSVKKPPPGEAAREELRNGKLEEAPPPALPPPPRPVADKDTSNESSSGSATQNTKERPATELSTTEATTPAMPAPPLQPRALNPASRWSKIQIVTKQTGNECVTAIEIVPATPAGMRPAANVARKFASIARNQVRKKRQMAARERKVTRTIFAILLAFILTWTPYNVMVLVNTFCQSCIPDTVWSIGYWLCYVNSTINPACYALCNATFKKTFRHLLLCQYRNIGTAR
Outline: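 Material: HEK293 cells with M4 receptor and GIRK channels; Times: cells overnight at 37 °C, BTC-AM loading 1 h, reads 2 min total; Technique: kinetic BTC-AM fluorescence sampled at 1 Hz, 10 s pre-addition baseline; Read-out basis: slope over 15–24 s of trace normalized to starting intensity; Controls: carbachol positive, DMSO negative.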

Fluorescence slope, inactive:
N#Cc1c(/N=C/c2ccco2)sc2c1CCC2 0.00356, Cc1cccc(C)c1OCc1nnc2c3cnn(C)c3ncn12 0.0037, Cc1cc2ncn(C(=O)N3CCOCC3)c2cc1C 0.00619, COCCCn1c2nc3ccccc3nc2c2c(=O)n(-c3ccccc3OC)cnc21 0.0045, Cc1nc2ccc(NC(=O)N3CCSCC3)cc2s1 0.00638, CCn1c(SCC(=O)NCc2ccco2)nc2c(c1=O)SC(C)C2 (stereo not given) 0.0058, COc1nc(OC)nc(N2CCC(NC(=O)C(Cc3ccc(C(C)C)cc3)NC(C)=O)CC2)n1 (stereo not given) 0.00515, Cc1nc2ccccn2c1C(=O)NCCCN1CCOCC1 0.0064, CN1C(=O)CC(C(=O)Nc2ccc(F)cc2)SC1=Nc1ccc2c(c1)OCO2 (stereo not given) 0.0044, Clc1ccc(Cl)c(-c2nn3c(COc4ccccc4)nnc3s2)c1 0.00451, c1ccc(-n2nnnc2OCCOc2nnnn2-c2ccccc2)cc1 0.00376, c1ccc(CNc2ccc3c(c2)ncn3C2CCCCC2)nc1 0.00406, Cn1c(Cc2csc(N)n2)nnc1SCC(=O)NCc1ccccc1 0.00622, CC(=O)c1cc2c(=O)c3cc(C)ccc3oc2nc1C 0.00597, O=C(Nc1cccnc1N1CCOCC1)c1ccco1 0.00549, Cc1ccc(NC(=O)Cn2cccc2)cc1Cl 0.00925, Cc1cc(NC(=O)Cn2cnc3c(cnn3C(C)(C)C)c2=O)no1 0.00541, CCCn1c2c(c(O)c(C(=O)NC)c1=O)CCCC2 0.00821, CCOC(=O)c1ccc(NC(=O)CC2SC(=NC)N(C)C2=O)cc1 (stereo not given) 0.00547, CCCn1c2ccccc2c2nnc(SCC(=O)Nc3ncccn3)nc21 0.00402, c1ccc(-c2cc(-c3nc(-c4ccccn4)no3)c3ccccc3n2)cc1 0.0088, O=C(O)C1CCCN1C(=O)Nc1ccc(F)cc1 (stereo not given) 0.00613, COc1ccc(Nc2nc(OC)nc(N3CCN(c4ccc(OC)cc4)CC3)n2)cc1 0.00593, CCCC1CC(C)(C(=O)Cn2[nH]c(=O)ccc2=O)OC1=O (stereo not given) 0.00625, CCOC(=O)N1CCN(C(=O)c2ccc3nc4cc(Cl)ccc4c(=O)n3c2)CC1 0.00404, CCCCCOC(=O)CSc1nnc(-c2cc(OC)c(OC)c(OC)c2)o1 0.00542, Cc1cc(=O)n(CC(C)C)c(O)c1C#N 0.00407, Oc1ccccc1C1=Nc2nc3ccccc3n2C(c2ccccc2)C1 (stereo not given) 0.00255, O=S(=O)(c1ccc2c(c1)OCCO2)N(Cc1ccc(F)cc1)Cc1nnc(-c2cccs2)o1 0.00797, CCCNC(=O)c1c(N)n(-c2cc(OC)cc(OC)c2)c2nc3ccccc3nc12 0.00602, COc1ccc2cc(C#N)c(NC(C)C)nc2c1 0.00581, Cc1c(NC(=O)CN2c3cccc4cccc(c34)S2(=O)=O)c(=O)n(-c2ccccc2)n1C 0.00478, COc1ccc(C2CC(=O)c3c(C)nc(N4CCN(c5ccccc5)CC4)nc3C2)cc1 (stereo not given) 0.00457, COc1cc(CC(=O)NCc2ccc3c(c2)OCO3)cc(OC)c1OC 0.00565, O=C(CCCC(=O)N(CC(=O)NC1CCCCC1)Cc1ccc2c(c1)OCO2)Nc1ccccn1 0.00636, CCCOc1ccc(/C(O)=C2/C(=O)C(=O)N(CCCOC)C2c2ccncc2)cc1 (stereo not given) 0.00606, Cc1cc(NC(=O)CCC(=O)N(CCc2ccccc2)C(C(=O)NC2CCCC2)c2ccco2)no1 (stereo not given) 0.00558, CCC(=O)OC1(C#CCOc2ccc(OC)cc2)CCN(C)CC1 0.00292, CCCS(=O)(=O)N1CCC(C(=O)N2CCCC2)CC1 0.00435, O=C(CS(=O)(=O)Cc1ccccc1)N1CCc2ccccc2C1 0.00542
